These results are taken from ChEMBL document CHEMBL4334447, “Discovery of 4-Aminoquinoline-3-carboxamide Derivatives as Potent Reversible Bruton's Tyrosine Kinase Inhibitors for the Treatment of Rheumatoid Arthritis” (J Med Chem, 2019).

Data set [1] is filed under the species Homo sapiens. Briefly: Selectivity ratio of IC50 for recombinant human N-terminal GST-fused TEC catalytic domain (359 to 631 residues) expressed in baculovirus expression system to IC50 for inhibition of FAM-labeled peptide binding to full-length human N-terminal GST-tagged BTK (2 to 659 residues) expressed in baculovirus infected Sf21 insect cells. Summed up: (§1)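 Ratio of kinase IC50 to BTK IC50. BTK measured by off-chip mobility shift: compound preincubated 10 min with BTK in 50 mM HEPES pH 7.5, 0.01% Brij-35, then FAM-labelled peptide and ATP added, 28 °C. Stopped with EDTA buffer; percent conversion fitted for IC50. Each panel kinase assayed in triplicate.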

For data set [2], the species on record is Homo sapiens. As to the kind of experiment: Selectivity ratio of IC50 for human full-length recombinant FYN to IC50 for inhibition of FAM-labeled peptide binding to full-length human N-terminal GST-tagged BTK (2 to 659 residues) expressed in baculovirus infected Sf21 insect cells. The method, boiled down: as §1
The species entered for data set [3] is Homo sapiens. As to the kind of experiment: Selectivity ratio of IC50 for recombinant mouse full-length BLK V421E mutant to IC50 for inhibition of FAM-labeled peptide binding to full-length human N-terminal GST-tagged BTK (2 to 659 residues) expressed in baculovirus infected Sf21 insect cells. The method, boiled down: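 Ratio is BLK IC50 divided by BTK IC50. BLK: radiometric, 50 mM Tris pH 7.5, 0.1 mM EGTA, 0.1 mM Na3VO4, 0.1% mercaptoethanol, 0.1 mg/mL poly(Glu,Tyr) 4:1, 10 mM Mg acetate, [γ-33P]ATP, 40 min room temperature, phosphoric acid stop, filter-bound scintillation counting. BTK: off-chip mobility shift with FAM-peptide. Triplicates, ≥3 assays.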

The target in data set [4] is T1, Tyrosine-protein kinase Tec (Homo sapiens, UniProt P42680).
T1 sequence (P42680 whole entry): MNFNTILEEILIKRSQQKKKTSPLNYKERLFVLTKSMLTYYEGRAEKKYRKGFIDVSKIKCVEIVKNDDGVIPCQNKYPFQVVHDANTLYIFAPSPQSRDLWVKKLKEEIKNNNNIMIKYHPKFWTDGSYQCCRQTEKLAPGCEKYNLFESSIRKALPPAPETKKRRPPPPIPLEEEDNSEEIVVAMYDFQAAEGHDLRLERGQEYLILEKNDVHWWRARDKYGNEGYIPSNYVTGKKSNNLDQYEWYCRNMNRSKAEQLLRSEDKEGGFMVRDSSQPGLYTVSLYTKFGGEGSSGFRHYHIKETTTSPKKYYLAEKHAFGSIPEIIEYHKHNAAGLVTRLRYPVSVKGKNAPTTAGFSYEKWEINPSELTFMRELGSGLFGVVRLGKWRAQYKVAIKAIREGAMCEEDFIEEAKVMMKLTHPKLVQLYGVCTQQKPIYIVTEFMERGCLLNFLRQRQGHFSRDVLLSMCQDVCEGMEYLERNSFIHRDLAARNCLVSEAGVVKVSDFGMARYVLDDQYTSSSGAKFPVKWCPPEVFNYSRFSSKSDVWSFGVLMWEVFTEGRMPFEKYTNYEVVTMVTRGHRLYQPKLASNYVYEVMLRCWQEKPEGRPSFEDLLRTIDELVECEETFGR
As to the kind of experiment: Inhibition of recombinant human N-terminal GST-fused TEC catalytic domain (359 to 631 residues) expressed in baculovirus expression system using biotin-labelled STK/TK as substrate measured after 1 hr by HTRF assay. Summed up:
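HTRF KinEase format: TEC kinase and substrate mixed with serial compound concentrations at rt, then ATP added to start. Stopped after 1 h with EDTA detection solution containing europium anti-phosphotyrosine antibody and streptavidin-XL665. Read after a further 1 h at rt. Mean of ≥3 assays in triplicate.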
On the technique in general: TR-FRET usually uses a lanthanide donor and a delayed reading to cut background.

A short description of data set [5]: Stability in Beagle dog plasma assessed as parent compound remaining at 1 uM measured after 2 hrs by LC-MS/MS analysis. The class given is ADME, cell-free, Canis lupus familiaris. The conditions noted are these: read-out: Stability. Summed up:
(§2)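 Compound at 1 µM initial concentration incubated 2 h at 37 °C in plasma. Quenched with 10 volumes of methanol containing internal standard, then centrifuged. Supernatant diluted with an equal volume of water and analysed by LC-MS/MS. Read-out is % parent remaining. Mean of three separate assays run in triplicate.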

For data set [6], the target named is Tyrosine-protein kinase Yes (Homo sapiens, UniProt P07947). Briefly: Inhibition of human full-length recombinant YES using poly(Glu, Tyr) 4:1 as substrate measured after 40 mins in presence of [gamma-33P]-ATP by scintillation counting analysis. Summed up:
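Started with Mg/ATP at room temperature; 40 min incubation. Stopped with 0.5% phosphoric acid, spotted onto Filtermat A, washed, scintillation counted. Mean of ≥3 assays in triplicate.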

Data set [7] in a line: Stability in mouse plasma assessed as parent compound remaining at 1 uM measured after 2 hrs by LC-MS/MS analysis. The class given is ADME, cell-free. The conditions noted are these: read-out: Stability. Summed up:
as §2

Data set [8] concerns the target Proto-oncogene tyrosine-protein kinase Src (Homo sapiens, UniProt P12931). As to the kind of experiment: Inhibition of recombinant full-length human SRC using KVEKIGEGTYGVVYK as substrate measured after 40 mins in presence of [gamma33P]ATP by scintillation counting analysis. The method, boiled down: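 Started with Mg/ATP at room temperature; 40 min incubation. Stopped with 0.5% phosphoric acid, filtermat-spotted, washed, scintillation counted. Mean of ≥3 assays in triplicate.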

Data set [9] can be described thus: Stability in human plasma assessed as parent compound remaining at 1 uM measured after 2 hrs by LC-MS/MS analysis. The class given is ADME, cell-free. Conditions: read-out: Stability. The method, boiled down: as §2
A short description of data set [10]: Toxicity in complete freund's adjuvant-induced DBA/1 mouse arthritis model assessed as change in body weight at 10 mg/kg, po qd administered starting from 29 day post-CFA challenge and measured on day 29, 33, 36, 40 and 43. Conditions: in vivo, 696 h. The class given is organism-based. Summed up: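 CIA in male DBA/1 mice: intradermal bovine type II collagen in CFA on day 0, collagen II in IFA boost on day 20. Randomized on day 29 and given oral doses once daily (n=6 per group) alongside vehicle and naive groups. Body weights recorded over the study days.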

Data set [11] deals with Tyrosine-protein kinase Fyn (Homo sapiens, UniProt P06241). Briefly: Inhibition of human full-length recombinant FYN using KVEKIGEGTYGVVYK as substrate measured after 40 mins in presence of [gamma-33P]-ATP by scintillation counting analysis. Summed up:
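Started with Mg/ATP; 40 min at room temperature. Stopped with 0.5% phosphoric acid, spotted onto P30 filtermat, washed, scintillation counted. Mean of ≥3 assays in triplicate.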

Data set [12] in a line: Volume of distribution in Sprague-Dawley rat at 2 mg/kg, iv or 5 mg/kg, po by LC-MS/MS analysis. The class given is ADME, organism-based. The conditions noted are these: in vivo. The method, boiled down: (§3)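 Male Sprague-Dawley rats (187-205 g, n=6 per route). IV group: 2 mg/kg by tail vein in 10% DMSO/90% PEG400, fed animals. Oral group: 5 mg/kg as a 0.5% methylcellulose suspension, fasted animals. Jugular cannula blood taken pre-dose and from 0.033 h (iv only) to 24 h. Plasma stored at -20 °C and analysed by LC-MS/MS.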

Data set [13] addresses Tyrosine-protein kinase BTK (Homo sapiens, UniProt Q06187). As to the kind of experiment: Reversible inhibition of sodium orthovanadate-stimulated BTK autophosphorylation at Tyr223 residues in human Ramos cells preincubated for 2 hrs followed by sodium orthovanadate addition and measured after 15 mins by Western blot analysis. It counts as cell-based.
Data set [14] can be described thus: Clearance in Sprague-Dawley rat at 2 mg/kg, iv by LC-MS/MS analysis. It counts as ADME, organism-based. The conditions noted are these: in vivo. The method, boiled down:
as §3

pEC50, pIC50: −log10 of the molar value.

Sequence of Proto-oncogene tyrosine-protein kinase Src (P12931 2-536 limits assumed): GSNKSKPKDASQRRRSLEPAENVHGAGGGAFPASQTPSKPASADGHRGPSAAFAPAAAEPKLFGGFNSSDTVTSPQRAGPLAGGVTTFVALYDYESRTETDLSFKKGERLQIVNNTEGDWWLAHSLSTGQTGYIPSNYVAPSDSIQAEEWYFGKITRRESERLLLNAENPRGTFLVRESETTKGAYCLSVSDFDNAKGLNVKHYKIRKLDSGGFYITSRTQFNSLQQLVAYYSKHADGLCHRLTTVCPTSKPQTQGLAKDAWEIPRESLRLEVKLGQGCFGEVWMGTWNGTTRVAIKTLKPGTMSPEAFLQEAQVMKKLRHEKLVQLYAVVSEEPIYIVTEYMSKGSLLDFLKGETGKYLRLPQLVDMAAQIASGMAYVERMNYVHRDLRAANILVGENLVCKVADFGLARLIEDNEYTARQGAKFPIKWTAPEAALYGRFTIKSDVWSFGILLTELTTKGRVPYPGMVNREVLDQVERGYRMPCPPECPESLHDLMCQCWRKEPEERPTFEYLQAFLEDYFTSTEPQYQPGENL
Sequence of Tyrosine-protein kinase Fyn (P06241 whole entry): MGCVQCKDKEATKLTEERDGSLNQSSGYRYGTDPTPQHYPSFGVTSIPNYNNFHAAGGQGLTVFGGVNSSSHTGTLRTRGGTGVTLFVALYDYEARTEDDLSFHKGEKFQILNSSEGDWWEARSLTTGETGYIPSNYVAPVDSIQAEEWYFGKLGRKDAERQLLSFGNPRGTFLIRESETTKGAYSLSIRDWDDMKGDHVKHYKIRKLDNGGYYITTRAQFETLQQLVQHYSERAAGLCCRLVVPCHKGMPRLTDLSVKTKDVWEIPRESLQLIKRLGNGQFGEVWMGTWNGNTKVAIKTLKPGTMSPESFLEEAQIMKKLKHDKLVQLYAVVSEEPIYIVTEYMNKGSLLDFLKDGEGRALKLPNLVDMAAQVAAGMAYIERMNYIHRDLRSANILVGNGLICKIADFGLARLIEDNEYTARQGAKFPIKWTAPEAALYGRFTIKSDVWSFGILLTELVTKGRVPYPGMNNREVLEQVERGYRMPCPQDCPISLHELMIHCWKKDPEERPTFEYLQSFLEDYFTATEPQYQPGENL
Sequence of Tyrosine-protein kinase BTK (Q06187 whole entry): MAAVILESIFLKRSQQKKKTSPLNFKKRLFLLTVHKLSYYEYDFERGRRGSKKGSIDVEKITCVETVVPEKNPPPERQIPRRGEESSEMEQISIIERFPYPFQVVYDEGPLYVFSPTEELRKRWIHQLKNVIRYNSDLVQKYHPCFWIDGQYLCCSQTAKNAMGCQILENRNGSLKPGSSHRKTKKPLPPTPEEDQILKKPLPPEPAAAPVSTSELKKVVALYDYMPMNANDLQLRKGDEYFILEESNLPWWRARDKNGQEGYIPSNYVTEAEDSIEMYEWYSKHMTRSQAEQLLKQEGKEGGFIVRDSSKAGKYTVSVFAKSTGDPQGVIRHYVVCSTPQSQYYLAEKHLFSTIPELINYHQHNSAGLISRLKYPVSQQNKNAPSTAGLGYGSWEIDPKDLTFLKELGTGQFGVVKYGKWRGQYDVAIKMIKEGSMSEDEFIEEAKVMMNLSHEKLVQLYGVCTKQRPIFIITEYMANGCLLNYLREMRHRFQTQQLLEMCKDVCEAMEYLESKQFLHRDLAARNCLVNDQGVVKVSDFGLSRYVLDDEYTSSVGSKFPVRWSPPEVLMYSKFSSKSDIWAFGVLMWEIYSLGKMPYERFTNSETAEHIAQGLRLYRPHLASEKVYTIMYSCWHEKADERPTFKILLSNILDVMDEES
Sequence of Tyrosine-protein kinase Yes (P07947 whole entry): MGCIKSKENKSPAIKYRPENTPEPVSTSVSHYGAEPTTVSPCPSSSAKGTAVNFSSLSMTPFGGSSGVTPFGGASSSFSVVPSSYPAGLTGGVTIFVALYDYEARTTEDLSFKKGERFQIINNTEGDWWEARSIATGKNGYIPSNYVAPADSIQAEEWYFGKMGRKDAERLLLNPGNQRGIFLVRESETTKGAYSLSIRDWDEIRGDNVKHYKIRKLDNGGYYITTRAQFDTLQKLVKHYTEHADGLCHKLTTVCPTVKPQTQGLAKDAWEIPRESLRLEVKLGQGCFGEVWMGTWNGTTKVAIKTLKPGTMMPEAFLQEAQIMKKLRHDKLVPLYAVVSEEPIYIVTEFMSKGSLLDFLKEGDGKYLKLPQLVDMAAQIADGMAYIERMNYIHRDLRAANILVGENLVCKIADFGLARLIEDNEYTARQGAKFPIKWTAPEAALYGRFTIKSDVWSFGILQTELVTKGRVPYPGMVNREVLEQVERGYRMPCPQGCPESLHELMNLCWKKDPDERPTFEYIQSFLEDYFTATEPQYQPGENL

One may read the pIC50 as the IC50 on a negative log10 scale, so that one unit is a factor of ten. What is called pEC50 is the negative decadic logarithm of the EC50, by convention in mol/L. Low values mean a large EC50, high ones a small EC50. What is called clearance is a measure of how efficiently the substance is removed, as volume per time. A higher clearance goes with efficient removal. As to `COc1cc2cn[nH]c2cc1-c1ccc(F)c2c(N)c(C(N)=O)cnc12`, the results for the Ratio IC50 in the data set listed under Homo sapiens [1], in the data set filed under Homo sapiens [2] and in the data set filed under Homo sapiens [3] were 43, 31 and 28, respectively. In addition, the pIC50 is 6.64 in data set [4], < 5.00 in data set [6], 6.04 in data set [8] and 6.78 in data set [11]. Moreover, the figures for the remaining at 2 h, 1 µM in data set [5], in data set [7] and in [9] were 88%, 98% and 93%, respectively. Besides, in [10], the Activity result was “Non-Toxic”. The same compound displayed a Vd in data set [12] of 2.1 L/kg. The same compound had a pEC50 in [13] of 7.37. For the same compound, the clearance in [14] worked out at 20.8 mL/min/kg.
